# MPTP block – blocks calcium-induced mitochondrial swelling | isolated mouse mitochondria, Ca2+ swelling absorbance, 30 min | inhibition, % at 10 µM | 360,000 tested, 1.4% active;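 active = inhibition of 50% or more, scaled per plate between neutral and stimulator controls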;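 also: 0% = DMSO wells given calcium and 100% = 1 mM EGTA wells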
# SMARCA2 act – increases SMARCA2 function in MMTV reporter cells; MG213 cells, MMTV-luciferase reporter, dexamethasone, overnight; activation, % at 9.1 µM; 370,000 tested, 1% active; AID 652017; in the data active = activation above about 7.8%;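 also: 0% = vehicle wells and 100% = reference activator wells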
# ATG4B inh – inhibitors of human ATG4B cysteine protease; 340,000 tested, 0.51% active; AID 504462; inhibition, % at 8.33 µM; ATG4B cleavage of LC3-PLA2, NBD-HPC fluorescence, 1 h; in the data active = inhibition above about 40%
# Target sequence (Q9Y4P1 whole entry, looked up): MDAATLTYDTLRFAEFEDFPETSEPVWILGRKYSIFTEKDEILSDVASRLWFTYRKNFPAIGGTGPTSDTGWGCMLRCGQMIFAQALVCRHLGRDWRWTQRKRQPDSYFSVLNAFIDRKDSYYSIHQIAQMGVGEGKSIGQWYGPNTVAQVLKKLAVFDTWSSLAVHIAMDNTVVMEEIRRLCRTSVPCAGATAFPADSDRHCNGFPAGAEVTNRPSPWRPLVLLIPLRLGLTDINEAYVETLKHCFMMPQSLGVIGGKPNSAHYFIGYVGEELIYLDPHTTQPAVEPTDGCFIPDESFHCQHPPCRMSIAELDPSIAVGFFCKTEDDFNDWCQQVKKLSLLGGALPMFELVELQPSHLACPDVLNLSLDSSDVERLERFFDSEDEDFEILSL
# MC4R antagonist – blocks human MC4R cAMP signaling; P32245; MC4R-expressing cells, MTII-stimulated cAMP, LANCE TR-FRET; inhibition, % at 6.5 µM; 360,000 tested, 0.48% active; AID 540295;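 active = inhibition above its plate's cutoff, the mean of tested wells on that plate plus 3 SD, cut at about 29% in these data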;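 also: 0% = Melanotan II alone and 100% = Melanotan II plus saturating MCL0020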
#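 Material – human MC4R-expressing U2OS cells · Repeats – no replicates · Detection – TR-FRET with Eu-cAMP and labeled anti-cAMP, 671 nm · Times – compound 30 min, challenge 1 h, detection 1 h · Compound – single nominal compound dose of 6.5 µM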
# MC4R ag barr – activates human MC4R beta-arrestin recruitment. U2OS MC4R beta-arrestin complementation, luminescence; percent of melanotan II response, DMSO zero. activation, % at 8.9 µM. 360,000 tested, 0.98% active. AID 540308;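 active = activation above a per-plate cutoff, the mean activation of sample wells on that plate plus 3 SD, cut at about 8% in these data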
# MPTP counter – Rhodamine 123 counter-screen of mitochondrial pore hits | shares compounds with MPTP block | isolated mitochondria, membrane potential, Rhodamine 123 fluorescence | inhibition, % at 10 µM | 5,000 tested, 78% active | AID 624504; in the data active = inhibition above about 22%;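 also: 0% = DMSO vehicle and 100% = positive control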
# MPTP abs DR – dose response confirmation of mitochondrial permeability transition pore inhibitors; shares compounds with MPTP block; isolated mitochondria swelling, absorbance; IC50, µM; 780 tested, 58% active; in the data active = IC50 below about 20 µM
# MPTP counter DR – MPTP inhibitor counter-screen activity, dose response; 780 tested, 49% active; isolated mitochondria counterscreen, fluorescence read-out; IC50, µM; shares compounds with MPTP block; in the data active = IC50 below about 80 µM
# * = called active by the depositor; i = inactive; · = not tested or not shown. Shown are actives, neighbours in structure and some others; about 4.1% of the full set was active somewhere.
SMILES,MPTP block,SMARCA2 act,ATG4B inh,MC4R antagonist,MC4R ag barr,MPTP counter,others
O=c1[nH]c(=O)n(C2OC(CO)C(O)C(O)C2O)cc1F (centres undefined),·,1.5,·,·,·,·,
Cc1cc(C)nc(N(C#N)CN2C(=O)c3ccccc3C2=O)n1,-0.6,·,1.8,-1.9,0.8,·,
Cc1ccc(OCC(=O)NNC(=O)c2cc3ccccc3o2)cc1,-3.3,4.0,-3.1,9.6,-1.3,·,
CCOC(=O)C1=C(C(=O)OCC)C2N(Cc3ccc(Br)cc3)c3ccccc3[C@@]23C[C@@H](C(=O)OC)N(S(=O)(=O)c2ccc(F)cc2)C3=N1 (some centres undefined),·,-1.4,·,·,·,·,
CCOC(=O)[C@]12CCCC3=C1N(CCC3)C(=O)[C@@H](CC(=O)NCc1ccc(C)o1)C2,·,1.7,·,·,·,·,
CC(C)C[C@H](NC(=O)OC(C)(C)C)c1nnc(SCC(=O)Nc2ccc(Br)cc2)o1,65.5*,-0.1,-3.6,2.2,8.3*,69.6*,
COC(=O)C1=C(C)N(C)C(=NCc2ccc(C(F)(F)F)cc2)NC1c1cccc(F)c1 (centres undefined),·,0.5,·,·,·,·,
CC(C)(C)S(=O)(=O)N1C[C@@H]2C(=C(CCO)C[C@@H]3C(=O)N(c4ccccc4)C(=O)[C@@H]32)[C@H]1CCO,·,6.4,·,·,·,·,
CCN1CCN(c2ccc(S(=O)(=O)N3CCOCC3)cc2NC(=O)/C=C/c2ccc(C)cc2)CC1,-1.2,1.4,-15.8,12.1,-1.5,·,
CCOC(=O)[C@@]12CCCC=C1N(CCc1ccc(Cl)cc1)C(=O)[C@H]2CC(=O)NCC1CCCCC1,·,-1.6,·,·,·,·,
CCCCC1O[C@@H](C)[C@@H]2CN3CCc4c([nH]c5ccccc45)[C@@H]3C[C@@H]2N1C (some centres undefined),·,-1.2,·,·,·,·,
O=C(Nc1nc2ncccn2c1-c1ccc(F)c(F)c1)C1CC1,·,-2.6,·,·,·,·,
O=S(=O)(NCc1cccs1)c1ccc(Br)cc1,-0.6,-2.3,-3.5,0.7,-0.3,·,
O=C(CSc1ncnc2c1sc1ccccc12)Nc1ccc(Br)cc1,54.5*,-0.3,2.5,16.3,0.7,37.4*,
CCCCNC(=O)C1C(c2ccccc2)=Nc2ccccc2N1C(=O)c1ccc2c(c1)OCO2 (centres undefined),0.1,-1.8,·,·,·,·,
O=C(Nc1ccc(F)cc1)OCc1cn(Cc2ccc(F)cc2F)nn1,·,-2.1,·,·,·,·,
O=C(NC(CO)(CO)CO)c1coc(=O)c(Br)c1,-2.2,-0.3,4.4,0.7,-0.9,·,
Nc1nc2cc3c(cc2cc1C(=O)NCc1ccc(F)cc1)OCO3,85.9*,·,·,·,·,95.1*,
Cc1ccc(C)c(-c2cc(C(=O)NNC(=S)NCC(C)C)c3ccccc3n2)c1,86.6*,-0.6,18.1,-1.2,-2.9,80.2*,
Cc1[nH]c2ccccc2c1CC(=O)Nc1ccc(Nc2cccnc2)c(-c2ccc(C(C)(C)C)cc2)c1,·,-4.6,·,·,·,·,
CCOC(=O)N1CCN(C(=O)c2cc(Cl)c(Cl)cc2C(=O)O)CC1,54.8*,·,-2.1,-4.8,-1.4,-6.0,MPTP abs DR=>100;MPTP counter DR=>80
O=C(OCCCN1CCC2(CCCCC2)C1=O)c1ccccc1,·,-2.3,·,·,·,·,
Cn1c(=O)c2[nH]c(CCCCCCCCc3nc4ccccc4[nH]3)nc2n(C)c1=O,101.9*,-7.7,-9.9,1.2,-1.4,93.8*,
c1ccc(CCNc2ncnc3sccc23)nc1,60.6*,-1.1,-5.3,9.5,0.2,16.2,MPTP abs DR=i;MPTP counter DR=52.5*
CCOc1cc(CNCCO)cc(Br)c1OCc1ccc(Cl)cc1,90.1*,-8.8,-15.6,-4.8,-0.9,-22.6,MPTP abs DR=3.79*;MPTP counter DR=61.2*
SMILES,MPTP block,SMARCA2 act,ATG4B inh,MC4R antagonist,MC4R ag barr,MPTP counter,others
CCc1ccc(NC(=O)Nc2ccc3c(c2)N(C)C(=O)CS3)cc1,56.1*,-1.7,-17.2,-0.1,4.1,70.3*,
CCc1cc(=O)n2c([nH]c3ccccc32)c1C#N,-0.9,1.1,11.4,16.6,-0.4,·,
CSc1ccc2c(c1)N(CCC1CCCCN1C)c1ccccc1S2 (centres undefined),85.4*,1.3,4.0,-8.8,6.1,-22.1,MPTP abs DR=4.79*;MPTP counter DR=56*
CCCCSCc1nc2nc(Cl)c(Cl)nc2[nH]1,71.8*,-5.7,·,9.9,0.1,82.8*,
C#CCN1CC(N(C)CCOC(=O)c2ccc(OC)c(OC)c2)CS1(=O)=O (centres undefined),·,-5.7,·,·,·,·,
CCN(CC)c1ccc(/C=C2\C(=O)c3ccc(C(=O)O)cc3C2=O)cc1,70.4*,-1.4,-2.0,11.9,-3.9,-32.6,
CN(CC(=O)Nc1ccc(Cl)c(Cl)c1)C1CCCCC1,1.5,-0.8,11.3,3.0,7.3,·,
O=C(NCCc1ccc(Cl)cc1)Nc1ccc(Cl)cc1,77.7*,3.7,3.7,6.8,1.6,98.2*,
C[C@H](O)[C@@H]1CN2CCc3c([nH]c4c(-c5ccccc5)cccc34)[C@@H]2C[C@@H]1N(C)C(=S)Nc1ccc(C#N)cc1,·,-4.3,·,·,·,·,
O=C(N/N=C/C1C(c2ccccc2)C1(Cl)Cl)c1cccc(Cl)c1 (centres undefined),75.4*,0.2,14.1,13.3,4.2,79.6*,
COc1cc(OC)cc(C(=O)NCCN2C(=O)C3C4C=CC(C4)C3C2=O)c1 (centres undefined),·,0.5,·,·,·,·,
O=C(C(=O)N1CCC(CNC(=O)C2COc3ccccc3O2)CC1)c1cccs1 (centres undefined),·,-3.5,·,·,·,·,
Cc1cccc(C)c1-n1c(C)cc(/C=N/NC(=O)CSc2ncccn2)c1C,88.6*,-0.4,7.0,-2.5,1.7,-6.2,MPTP abs DR=i;MPTP counter DR=49.6*
O=C(O)Cc1csc2ccccc12,-1.6,-1.1,-8.7,3.0,-1.4,·,
COC(=O)[C@H](C(C)C)N1Cc2nnn(CC3CCCCC3)c2-c2cc(F)ccc2S1(=O)=O,·,-2.7,·,·,·,·,
O=C(NNC(=O)c1cc(-c2cccnc2)nc2ccccc12)Nc1ccc(Cl)cc1,86.4*,-2.7,-22.7,11.8,-2.2,85.9*,
CCOC(=O)c1sc(NC(=O)c2cc(-c3ccccc3)nc3ccccc23)c(C#N)c1C,107.0*,-0.5,-3.5,12.3,-0.3,78.2*,
CSc1cccc(NC(=O)Nc2ccccc2)c1,87.9*,5.0,-11.4,-3.6,1.0,110.3*,
